# Source: PubChem BioAssay
# Calls of active or inactive are those of the source.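 How the source made its calls, unless noted: active means viability loss from added drug above about 55%, and viability with drug at most 40%, in both replicates (limit read from the data, passing the limit was not always enough); inconclusive means both conditions met in only one replicate; inactive means neither replicate meets both conditions.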
# Legend:
# [1] = SK-BR-3 cell growth inhibitors, pilot screen, 24 h, human (AID 572;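 active means viability at or below 10% of carrier control in both of two separate runs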;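 further: compound exposure lasted between 18 and 24 h rather than exactly 24 h; 100% = carrier-treated control wells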); settings: SK-BR-3 viability, CellTiter-Glo luminescence, at 10 µM, stronger effect = lower value
# [2] = HUVEC growth inhibition – cell-based, human, primary screen (AID 575;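 active means viability at or below 30% in both replicate assays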;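 further: 100% = median of untreated cell wells with 0.1% DMSO on each plate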); settings: HUVEC proliferation, CellTiter-Glo luminescence, 72 h; at 10 µM; stronger effect = lower value
# In short: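 Assay system: Primary human umbilical vein endothelial cells | Quantity: 1250 cells per well | Medium: Supplemented EBM, 2% fetal bovine serum | Detection: CellTiter-Glo luminescence measuring cellular ATP | Read-out: % viability vs DMSO wells | Plate: Collagen-coated 384-well format | Times: 72 h exposure, 37 °C, 5% CO2, 30 min RT equilibration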
# [3] = growth inhibitors of H69AR lung tumor, primary screen, human, duplicate replicates (AID 580;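 active means viability at or under a set limit in both replicates, limit being median viability minus 3 SD, cut at about 48% in these data, passing the limit was not always enough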;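 further: 100% = mean luminescence of untreated wells and 0% = no signal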); settings: H69AR lung tumor cells viability, ATP luminescence, 72 h; at 10 µM; stronger effect = lower value
# [4] = reversal of MRP1-mediated doxorubicin resistance, pilot screen, H69AR cells, doxorubicin co-treatment (AID 601); settings: CellTiter-Glo, 72 h, at 10 µM; for differential viability (reversal): stronger effect = higher value
# [5] = 384-well plate pilot, post-Golgi transport modulator project, inhibition of yeast transport mutant growth (AID 636; in the data active means inhibition above about 31%); settings: absorbance 615 nm, about 18 h, stronger effect = higher value
# [6] = growth suppression of yeast trafficking mutant, preliminary HTS, modulators of trafficking downstream of Golgi apparatus project, 1536-format plate, OD 615 nm (AID 637; in the data active means inhibition above about 30%); settings: yeast transport mutant growth, absorbance 615 nm, 18 h; stronger effect = higher value
# [7] = H69AR cells + 2 uM doxorubicin, measured here: viability with 2 uM doxorubicin, stronger effect = lower value
# [8] = H69AR cells, compound alone cytotoxicity
SMILES,viability [1],viability [2],viability [3],differential viability (reversal) ([4]; H69AR cells + 2 uM doxorubicin),"viability [4, 7] [%]","viability [4, 8] [%]",inhibition [5],inhibition [6]
NCc1ccc(S(N)(=O)=O)cc1,124% (inactive),84.8% (inactive),102% (inactive),9.47% (inactive),92.1,102,-1.43% (inactive),6.33% (inactive)
CCOC(=O)c1ccccc1NC1CC(=O)N(c2ccccc2C)C1=O (centres undefined),98% (inactive),101% (inactive),98.4% (inactive),8.82% (inactive),89.6,98.4,-2.13% (inactive),-6.73% (inactive)
CC(Sc1nnnn1C)C(=O)Nc1ccc(Oc2ccccc2)cc1 (centres undefined),92% (inactive),87.8% (inactive),97.8% (inactive),11% (inactive),86.8,97.8,-7.53% (inactive),0.97% (inactive)
CCOC(=O)C1CCCN(CC(=O)NC2CC2)C1 (centres undefined),112% (inactive),96.6% (inactive),88.2% (inactive),-1.56% (inactive),89.7,88.2,-7.16% (inactive),-2.91% (inactive)
CN(C)c1ccc(C=NCC2(O)CCOC(C)(C)C2)cc1 (centres undefined),91% (inactive),91.8% (inactive),89.2% (inactive),0.32% (inactive),88.9,89.2,-7.67% (inactive),3.27% (inactive)
Cc1ccc2c(C)nc(NC3=NCN(C(C)C)CN3)nc2c1,106% (inactive),94.3% (inactive),84.3% (inactive),-15.4% (inactive),99.7,84.3,-5.89% (inactive),0.48% (inactive)
CCOC(=O)Cc1nnc(Nc2cccc(O)c2)c2ccccc12,98% (inactive),95.4% (inactive),106% (inactive),20.6% (inactive),85.8,106,-3.65% (inactive),0% (inactive)
CCC(CCC(=O)Nc1cccc(C(=O)O)c1)C(=O)O (centres undefined),62% (inactive),107% (inactive),103% (inactive),2.19% (inactive),101,103,-0.82% (inactive),2.36% (inactive)
CCCCCc1nnc(NC(=O)Cc2cccs2)s1,74% (inactive),110% (inactive),102% (inactive),10.7% (inactive),90.8,102,-6.71% (inactive),3.64% (inactive)
NC(CO)C(=O)NNCc1ccc(O)c(O)c1O (centres undefined),97% (inactive),82.9% (inactive),98.7% (inactive),8.12% (inactive),90.5,98.7,-3.51% (inactive),-2.67% (inactive)
O=C(Nc1ccc(F)cc1)NC1CCN(Cc2nnnn2Cc2ccco2)CC1,92% (inactive),70.5% (inactive),88.2% (inactive),-0.315% (inactive),88.5,88.2,-5.21% (inactive),-7.9% (inactive)
O=C1NC(=O)C(CC(=O)N(c2ccccc2)C2(C(=O)NC3CCCC3)CCCCC2)N1 (centres undefined),99% (inactive),100% (inactive),97.2% (inactive),8.26% (inactive),88.9,97.2,-8.36% (inactive),4.36% (inactive)
Cc1ccc(Cn2c(SCC(N)=O)nc3c2c(=O)n(C)c(=O)n3C)cc1,106% (inactive),86.9% (inactive),86.4% (inactive),3.46% (inactive),82.9,86.4,-2.4% (inactive),-6.55% (inactive)
COC(=O)C1=C(N)Oc2cc(C)n(Cc3ccncc3)c(=O)c2C1c1cccnc1 (centres undefined),113% (inactive),86% (inactive),88.4% (inactive),3.73% (inactive),84.6,88.4,-7.4% (inactive),0.97% (inactive)
O=C(Nc1cccc2ccccc12)N1CCN(c2ccccc2)CC1,89% (inactive),96.8% (inactive),94.4% (inactive),-7% (inactive),101,94.4,-0.91% (inactive),0.49% (inactive)
O=C1c2ccccc2NC2CCCCCN12 (centres undefined),108% (inactive),92.9% (inactive),100% (inactive),10.3% (inactive),89.8,100,-2.34% (inactive),1.48% (inactive)
COC(=O)C1C2C=CC3(CN(CC4CCCO4)C(=O)C13)O2 (centres undefined),78% (inactive),114% (inactive),102% (inactive),-9.38% (inactive),111,102,-6.99% (inactive),-0.18% (inactive)
COc1ccc(CNc2nc3nc(C)c(Cl)c(C)n3n2)cc1OC,97% (inactive),104% (inactive),92.6% (inactive),3.22% (inactive),89.4,92.6,-6.35% (inactive),-6.73% (inactive)
COc1ccc(N=C2C(=O)Nc3ccccc32)cc1,103% (inactive),66.7% (inactive),75.4% (inactive),-4.16% (inactive),79.5,75.4,-0.4% (inactive),-1.45% (inactive)
COC(=O)CCC(=O)Nc1ccc(S(=O)(=O)N2CCCCCC2)cc1,103% (inactive),99.2% (inactive),100% (inactive),1.32% (inactive),98.8,100,-1.69% (inactive),1.15% (inactive)
COc1cccc(C(=O)NC2=NCCS2)c1,109% (inactive),100% (inactive),96.7% (inactive),12.1% (inactive),84.6,96.7,-4.11% (inactive),0.32% (inactive)
Cc1cc(C)n2nc(SCC(=O)N(C)Cc3ccccc3)nc2n1,109% (inactive),107% (inactive),81.7% (inactive),-20.2% (inactive),102,81.7,-6.85% (inactive),1.82% (inactive)
C=CCn1c(=O)c2ccccc2n2c(SC(C)C(=O)Nc3nc(-c4ccccc4)cs3)nnc12 (centres undefined),66% (inactive),65.7% (inactive),79.6% (inactive),-2.34% (inactive),81.9,79.6,2.6% (inactive),5.41% (inactive)
Cc1cc2cc(CNC(=O)c3ccc4c(c3)OCO4)ccc2[nH]1,102% (inactive),114% (inactive),89.1% (inactive),-3.21% (inactive),92.3,89.1,-1.56% (inactive),3.61% (inactive)

SMILES,viability [1],viability [2],viability [3],differential viability (reversal) ([4]; H69AR cells + 2 uM doxorubicin),"viability [4, 7] [%]","viability [4, 8] [%]",inhibition [5],inhibition [6]
CC(C)C12CN3CC(C(C)C)(CN(C1)C3c1ccc3c(c1)OCO3)C2=O (centres undefined),117% (inactive),91.8% (inactive),85.5% (inactive),-0.655% (inactive),86.2,85.5,-1.6% (inactive),0.18% (inactive)
C=CCc1ccccc1OCC(O)CN1CCN(Cc2ccc3c(c2)OCO3)CC1 (centres undefined),101% (inactive),73.8% (inactive),70.1% (inactive),-5.96% (inactive),76,70.1,59.1% (active),58.4% (active)
C[C@@H]1C[C@H]2[C@@H]3C[C@H](F)C4=CC(=O)C=C[C@]4(C)[C@@]3(F)[C@@H](O)C[C@]2(C)[C@@]1(O)C(=O)COC(=O)C(C)(C)C,103% (inactive),76.9% (inactive),79.5% (inactive),-7.82% (inactive),87.3,79.5,-3.38% (inactive),-11.3% (inactive)
O=C(CSc1nccn1Cc1ccccc1)Nc1nccs1,90% (inactive),98.6% (inactive),108% (inactive),6.88% (inactive),101,108,-0.26% (inactive),1.48% (inactive)
CN1C(C(=O)Nc2ccccn2)=C(O)c2ccccc2S1(=O)=O,115% (inactive),94.7% (inactive),101% (inactive),13.4% (inactive),87.7,101,0.39% (inactive),-0.83% (inactive)
COCc1nnc(SCC(=O)NC(C)c2ccccc2)n1-c1ccccc1 (centres undefined),84% (inactive),101% (inactive),100% (inactive),-5.31% (inactive),105,100,-4.66% (inactive),1.27% (inactive)
Cc1nnc(SCCCn2c(N3CCCCC3)nc3c2c(=O)[nH]c(=O)n3C)s1,104% (inactive),92% (inactive),97.4% (inactive),10.2% (inactive),87.1,97.4,-6.03% (inactive),4% (inactive)
CN1CCc2c(sc3c2c(=O)n(-c2ccccc2)c2nnc(SCc4ccccc4)n32)C1,77% (inactive),108% (inactive),95.8% (inactive),9.76% (inactive),86,95.8,-2.33% (inactive),1.82% (inactive)
CN1CCC(=C2c3ccccc3C=Cc3ccccc32)CC1,100% (inactive),52.6% (inactive),82.4% (inactive),9.07% (inactive),73.4,82.4,-0.65% (inactive),1% (inactive)
COc1ccccc1NC(=O)Cc1noc(CSc2cc(C)c3ccccc3n2)n1,104% (inactive),89.5% (inactive),92.5% (inactive),11.8% (inactive),80.7,92.5,-4.59% (inactive),1.64% (inactive)
Cc1occc1C(=O)Nc1nnc(C2CCCCC2)s1,109% (inactive),93.1% (inactive),93.7% (inactive),14.1% (inactive),79.6,93.7,-2.74% (inactive),10.7% (inactive)
O=C(O)CCn1c(=O)c2ccccc2c2ccccc2c1=O,87% (inactive),109% (inactive),100% (inactive),5.16% (inactive),94.8,100,0.14% (inactive),-8.06% (inactive)
CCOc1ccccc1NC(=O)CN(C)S(=O)(=O)c1cccc2nsnc12,104% (inactive),91.1% (inactive),84% (inactive),-1.12% (inactive),85.1,84,-6.76% (inactive),0.73% (inactive)
COc1cccc(NC(=O)COC(=O)c2cccnc2)c1,91% (inactive),83.9% (inactive),91.1% (inactive),5.84% (inactive),85.3,91.1,-4.93% (inactive),4.35% (inactive)
CCCOc1cccc(NC(=O)c2c(-c3ccccc3)noc2C)c1,94% (inactive),89.7% (inactive),86.7% (inactive),-15.2% (inactive),102,86.7,0.78% (inactive),-1.97% (inactive)
CCOc1cc(C(=O)N(C)Cc2cc3cc(OC)ccc3[nH]c2=O)cc(OCC)c1OCC,88% (inactive),114% (inactive),95.1% (inactive),-1.01% (inactive),96.2,95.1,-4.46% (inactive),17.3% (inactive)
CCc1nc(SCc2cc(Cl)ccc2OC)n[nH]1,99% (inactive),94.2% (inactive),94.7% (inactive),-11.5% (inactive),106,94.7,-0.68% (inactive),-6.55% (inactive)
CCn1c(SCC(=O)N2CCN(c3ccc(Cl)cc3)CC2)nc2ccccc2c1=O,96% (inactive),77.2% (inactive),78.6% (inactive),-12.9% (inactive),91.5,78.6,5.89% (inactive),25.5% (inactive)
CCOc1cc(C(=O)N(C)Cc2cc3ccccc3[nH]c2=O)cc(OCC)c1OCC,92% (inactive),107% (inactive),98.6% (inactive),2.04% (inactive),96.6,98.6,-7.43% (inactive),-4.18% (inactive)
CC(C)N(Cc1nc(-c2ccccc2)no1)C(=O)CCCN1C(=O)c2ccccc2C1=O,104% (inactive),112% (inactive),97.9% (inactive),15.7% (inactive),82.2,97.9,-3.12% (inactive),0.98% (inactive)
CCC(CC)n1[nH]c(=O)c2c(C)cc(C)nc21,81% (inactive),103% (inactive),105% (inactive),14.5% (inactive),90.5,105,-5.14% (inactive),-6% (inactive)
CN(CC(=O)Nc1cccnc1)S(=O)(=O)c1cc(Cl)ccc1Cl,104% (inactive),105% (inactive),91.7% (inactive),-7.51% (inactive),99.2,91.7,-0.14% (inactive),6.73% (inactive)
CCN(CC)CCCNc1oc(-c2cccc(Cl)c2)nc1C#N,113% (inactive),74.7% (inactive),76.6% (inactive),-0.39% (inactive),77,76.6,-4.55% (inactive),-0.67% (inactive)
CCCNC(=O)C1CN(S(=O)(=O)c2ccccc2)CCN1S(=O)(=O)c1ccccc1 (centres undefined),103% (inactive),108% (inactive),99.2% (inactive),9.82% (inactive),89.4,99.2,4.42% (inactive),3.77% (inactive)
